pIC50: −log10 of the molar value.
Assays:
[1] = tested on: A549; assay: Anticancer activity against human A549 cells assessed as inhibition of cell proliferation; format: functional, cell-based
[2] = tested on: MDA-MB-231; assay: Anticancer activity against human MDA-MB-231 cells assessed as inhibition of cell proliferation; format: functional, cell-based
[3] = tested on: HeLa; assay: Anticancer activity against human HeLa cells assessed as inhibition of cell proliferation; format: functional, cell-based
[4] = Cytotoxicity against HUVEC cells assessed as inhibition of cell growth; conditions: human
[5] = tested on: MDA-MB-231; assay: Induction of cell cycle arrest in human MDA-MB-231 cells assessed as accumulation of cells at G2 phase at 10 uM (reference value: 16.5 %); format: functional
[6] = tested on: MDA-MB-231; assay: Induction of cell cycle arrest in human MDA-MB-231 cells assessed as accumulation of cells at G1 phase at 10 uM (reference value: 61.33 %); format: functional
[7] = tested on: MDA-MB-231; assay: Induction of apoptosis in human MDA-MB-231 cells assessed as late apoptotic cells at 10 uM by Annexin V-FITC/propidium iodide staining based flow cytometric analysis (reference value: 1.02 %); format: functional
Procedure, shortened: (§1)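 MDA-MB-231 cells were cultured with compound at 10 μM. DMSO-treated cells served as the vehicle control and combretastatin A4 (10 μM) as the positive control. Cells were double-labelled with Annexin V-FITC and propidium iodide and analysed by flow cytometry. Population percentages were read from the quadrants: early-apoptotic, late-apoptotic and dead cells. Incubation time was not given.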

[8] = tested on: MDA-MB-231; assay: Induction of apoptosis in human MDA-MB-231 cells assessed as dead cells at 10 uM by Annexin V-FITC/propidium iodide staining based flow cytometric analysis (reference value: 0.68 %); format: functional; procedure, shortened: as §1
[9] = tested on: MDA-MB-231; assay: Induction of apoptosis in human MDA-MB-231 cells assessed as viable cells at 10 uM by Annexin V-FITC/propidium iodide staining based flow cytometric analysis (reference value: 93.6 %); format: functional; conditions: read-out: Activity
[10] = tested on: MDA-MB-231; assay: Induction of cell cycle arrest in human MDA-MB-231 cells assessed as accumulation of cells at S phase at 10 uM (reference value: 21.17 %); format: functional
[11] = tested on: MDA-MB-231; assay: Induction of apoptosis in human MDA-MB-231 cells assessed as early apoptotic cells at 10 uM by Annexin V-FITC/propidium iodide staining based flow cytometric analysis (reference value: 4.66 %); format: functional; procedure, shortened: as §1

pIC50 [1] | pIC50 [2] | pIC50 [3] | Compound | also measured
6.59 | 7.00 | 6.70 | Cc1ccc(CN2C(=O)COC23C=CC(=O)C=C3)cc1 | 
5.89 | 6.96 | 6.39 | O=C1C=CC2(C=C1)OCC(=O)N2Cc1ccc(Cl)cc1 | pIC50 [4]: 4.35
< 5.00 | 6.34 | 5.76 | O=C1C=CC2(OCC(=O)N2Cc2cccc(Cl)c2)C2CC12 (configuration not stated) | 
5.59 | 5.91 | 5.97 | COC(=O)C(C(=O)OC)C1CC(=O)C=CC12OCC(=O)N2Cc1ccc(Br)cc1 (configuration not stated) | 
5.03 | 6.47 | 6.39 | COC(=O)C(C(=O)OC)C1CC(=O)C=CC12OCC(=O)N2Cc1ccc(C)cc1 (configuration not stated) | 
< 5.00 | 6.59 | 5.41 | CCSC1CC(=O)CC(SCC)C12OCC(=O)N2Cc1ccc(Cl)cc1 (configuration not stated) | 
5.22 | 5.95 | < 5.00 | O=C1C=CC2(OCC(=O)N2Cc2ccc(Br)cc2)C2CC12 (configuration not stated) | 
5.52 | 6.96 | 6.43 | O=C1C=CC2(C=C1)OCC(=O)N2Cc1cccc(Cl)c1 | 
< 5.00 | 5.92 | 5.41 | O=C1C=CC2(OCC(=O)N2Cc2ccc([N+](=O)[O-])cc2)C2CC12 (configuration not stated) | 
6.18 | 6.38 | < 5.00 | O=C1C=CC2(OCC(=O)N2Cc2ccccc2Cl)C2CC12 (configuration not stated) | 
5.00 | 6.42 | 6.74 | COC(=O)C(C(=O)OC)C1CC(=O)C=CC12OCC(=O)N2Cc1ccc(Cl)cc1 (configuration not stated) | 
5.05 | 5.26 | 5.75 | O=C1C=CC2(OCC(=O)N2Cc2c(Cl)cccc2Cl)C2CC12 (configuration not stated) | 
6.59 | 6.60 | 6.47 | COC(=O)C(C(=O)OC)C1CC(=O)C=CC12OCC(=O)N2Cc1cccc(Cl)c1 (configuration not stated) | 

The next lines start with the molecule.

Compound | pIC50 [1] | pIC50 [2] | pIC50 [3] | also measured
CCSC1CC(=O)CC(SCC)C12OCC(=O)N2Cc1ccc(C)cc1 (configuration not stated) | 5.64 | 5.87 | 5.62 | 
O=C1C=CC2(C=C1)OCC(=O)N2Cc1ccc([N+](=O)[O-])cc1 | 6.09 | 6.68 | 6.57 | 
O=C1C=CC2(OCC(=O)N2Cc2ccc(Cl)cc2)C2CC12 (configuration not stated) | 5.22 | 7.00 | < 5.00 | Activity [5]: 27.16%; Activity [6]: 53.57%; Activity [7]: 3%; Activity [8]: 0.72%; viability at 10 µM [9]: 85.4%; pIC50 [4]: 4.08; Activity [10]: 19.28%; Activity [11]: 10.9%
O=C1C=CC2(C=C1)OCC(=O)N2Cc1c(Cl)cccc1Cl | 5.31 | 6.92 | 6.54 | 
O=C1C=CC2(C=C1)OCC(=O)N2Cc1ccccc1Cl | 5.98 | 7.15 | 6.44 | 
CCSC1=CC(=O)CC(SCC)C12OCC(=O)N2Cc1c(Cl)cccc1Cl (configuration not stated) | 5.03 | 6.92 | 6.68 | 
O=C1C=CC2(C=C1)OCC(=O)N2Cc1ccc(Br)cc1 | 6.72 | 7.10 | 6.82 | 
Cn1c(CCCC(=O)O)nc2cc(N(CCCl)CCCl)ccc21 [BENDAMUSTINE] |  |  | < 4.70 | 
COc1ccc(/C=C\c2cc(OC)c(OC)c(OC)c2)cc1O [COMBRETASTATIN A4] |  |  |  | Activity [5]: 57.38%; Activity [6]: 10.16%; Activity [7]: 4.81%; Activity [8]: 0.35%; viability at 10 µM [9]: 77.7%; Activity [10]: 32.46%; Activity [11]: 17.2%
